PubChem BioAssay AID651740 (Broad Institute, 2012)
Out of some 5,600 compounds screened, about 1,200 (21%) were called active. About 3% were inconclusive and are not listed.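 How the source made its calls: active means mean inhibition above about 95%, with at least 55% of replicates also reaching it (limit read from the data); inconclusive means meets just one of the two conditions; inactive means meets neither condition.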 The list is a sample of the results.

test: inhibitors of intracellular T. cruzi replication, confirmation, NIH3T3 host cells, beta-gal parasites, cherry-pick, set 2 (AID 651740);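 further: plate controls were neutral control median for no effect and positive control median for full effect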; conditions: T. cruzi beta-gal in NIH3T3, GalScreen luminescence, 90 h; at 2.09 µM; active compounds read high
Procedure, shortened: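 Test system: beta-gal T. cruzi in mouse NIH/3T3 fibroblasts. Quantity: 5,000 host cells per well. Buffer or medium: DMEM plus 2% fetal bovine serum, 1% PSG. Reagent: 5000 trypomastigotes per well. Timing: 3 h host cell attachment, then ≥90 h compound-parasite co-culture, 60 min GalScreen. Technique: luminescence, GalScreen.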

Row | SMILES | inhibition
1 | C[C@@H]1CN([C@@H](C)CO)C(=O)c2cc(NC(=O)C3CCCCC3)ccc2O[C@@H](C)CCCCO[C@H]1CN(C)Cc1ccncc1 | 78% (inactive)
2 | C[C@@H]1CN([C@@H](C)CO)S(=O)(=O)c2ccc(C#Cc3ccc(F)cc3)cc2O[C@H]1CN(C)S(C)(=O)=O | 27.8% (inactive)
3 | CCC(=O)N1CC[C@@H]2[C@@H](CO)N(C)c3ccc(-c4ccc(F)cc4)cc3[C@@H]21 | 79.1% (inactive)
4 | C[C@@H]1CN([C@@H](C)CO)S(=O)(=O)c2ccc(C#Cc3ccc(F)cc3)cc2O[C@H]1CN(C)C(=O)NC1CCCC1 | 81.2% (inactive)
5 | C[C@@H]1CCCCO[C@H](CN(C)S(=O)(=O)c2cccs2)[C@H](C)CN([C@H](C)CO)C(=O)c2cc(NS(=O)(=O)c3ccc(F)cc3)ccc2O1 | 62.8% (inactive)
6 | C[C@@H]1CN([C@@H](C)CO)S(=O)(=O)c2ccc(-c3cccc(F)c3)cc2O[C@@H]1CN(C)S(=O)(=O)c1ccccc1 | 94.1% (inactive)
7 | OC[C@@H]1[C@H](c2ccc(C#Cc3ccccc3)cc2)[C@@H]2CN(Cc3cncnc3)CCCCN12 | 90.4% (inactive)
8 | C[C@@H]1CN([C@@H](C)CO)C(=O)c2cc(C#Cc3ccccc3)cnc2O[C@H]1CN(C)C(=O)c1ccccn1 | 62.8% (inactive)
9 | C[C@H](CO)N1C[C@H](C)[C@H](CN(C)Cc2ccc(C(F)(F)F)cc2)OCCCC[C@H](C)Oc2ccc(NS(=O)(=O)c3ccc(Cl)cc3)cc2C1=O | 104% (active)
10 | O=S(=O)(c1ccccc1)N1CC[C@@H]2[C@H]1c1cc(C#Cc3cccc(F)c3)ccc1N[C@@H]2CO | 92.6% (inactive)
11 | C[C@@H]1CN([C@H](C)CO)C(=O)c2cc(NC(=O)Nc3ccc(F)cc3)ccc2O[C@@H](C)CCCCO[C@@H]1CN(C)CC1CCCCC1 | 104% (active)
12 | O=C(c1ccccn1)N1CC[C@@H]2[C@H]1c1cc(-c3ccccc3)ccc1N[C@@H]2CO | 110% (active)
13 | C[C@@H]1CN([C@H](C)CO)C(=O)c2cc(-c3cncnc3)cnc2O[C@H]1CN(C)C(=O)Nc1ccc2c(c1)OCO2 | -52% (inactive)
14 | CC(C)NC(=O)N1[C@H](C#N)[C@H](c2ccc(C#CC3CCCCC3)cc2)[C@H]1CO | 117% (active)
15 | C[C@H]1CN([C@@H](C)CO)S(=O)(=O)c2ccc(C#CCN(C)C)cc2O[C@@H]1CN(C)Cc1ccc(F)cc1 | 93.3% (inactive)
16 | C[C@H]1CN([C@@H](C)CO)C(=O)CCCn2cc(nn2)CO[C@H]1CN(C)C(=O)c1ccccc1 | -12.4% (inactive)
17 | COc1ccc(S(=O)(=O)N(C)C[C@H]2OCCCC[C@H](C)Oc3ccc(NS(=O)(=O)c4ccc(F)cc4)cc3C(=O)N([C@@H](C)CO)C[C@@H]2C)cc1 | 54% (inactive)
18 | CN(C)C(=O)c1ccc(-c2ccc3c(c2)[C@H]2[C@H](CCN2C(=O)c2ccc4c(c2)OCO4)[C@H](CO)N3)cc1 | 72.2% (inactive)

Row | SMILES | inhibition
19 | N#C[C@H]1[C@@H](c2ccc(C3=CCCCC3)cc2)[C@@H](CO)N1C(=O)NC1CCCCC1 | 59.4% (inactive)
20 | C[C@@H]1CN([C@@H](C)CO)C(=O)c2cc(NC(=O)Nc3cccc4ccccc34)ccc2O[C@@H](C)CCCCO[C@H]1CN(C)Cc1ccccc1 | 94.8% (inactive)
21 | CC(C)NC(=O)Nc1ccc2c(c1)C(=O)N([C@@H](C)CO)C[C@H](C)[C@H](CN(C)S(=O)(=O)c1ccc(Cl)cc1)OCCCC[C@H](C)O2 | 99.7% (active)
22 | COc1ccccc1C#Cc1ccc([C@@H]2[C@H](CO)N3CCCCN(C(=O)C4CC4)C[C@@H]23)cc1 | 64.4% (inactive)
23 | O=C(Nc1cccc(F)c1)N1CCCCN2[C@H](CO)[C@H](c3ccc(C#CC4CC4)cc3)[C@@H]2C1 | 89.3% (inactive)
24 | C[C@@H]1CN([C@H](C)CO)S(=O)(=O)c2ccc(C3=CCCC3)cc2O[C@H]1CN(C)Cc1ccccc1F | 73.8% (inactive)
25 | COc1cccc(S(=O)(=O)N2CCCCN3[C@H](C2)[C@H](c2ccc(C#CC(C)C)cc2)[C@@H]3CO)c1 | 103% (active)
26 | CC(C)CC#Cc1ccc2c(c1)O[C@H](CN(C)Cc1cccnc1)[C@H](C)CN([C@@H](C)CO)S2(=O)=O | 81.2% (inactive)
27 | C[C@H]1CCCCO[C@H](CN(C)Cc2ccc(C(F)(F)F)cc2)[C@@H](C)CN([C@@H](C)CO)C(=O)c2cc(NC(=O)C3CCCCC3)ccc2O1 | 111% (active)
28 | O=S(=O)(Cc1ccccc1)N1CCCCN2[C@@H](CO)[C@@H](c3ccc(-c4ccc(F)cc4)cc3)[C@@H]2C1 | 104% (active)
29 | C[C@@H]1CCCCO[C@H](CN(C)C(=O)NC2CCCCC2)[C@H](C)CN([C@H](C)CO)C(=O)c2cc(NS(=O)(=O)c3ccc(Cl)cc3)ccc2O1 | 50.5% (inactive)
30 | O=C(C[C@@H]1C[C@H]2c3cc(NC(=O)C4CCC4)ccc3O[C@H]2[C@@H](CO)O1)NCc1ccc2c(c1)OCO2 | -16.2% (inactive)
31 | CNC[C@H]1OCCCC[C@@H](C)Oc2ccc(NS(C)(=O)=O)cc2C(=O)N([C@H](C)CO)C[C@H]1C | -9.33% (inactive)
32 | CO[C@H](CN(C)S(=O)(=O)c1ccc(Cl)cc1)[C@@H](C)CN(Cc1ccccc1Cl)[C@H](C)CO | 48.7% (inactive)
33 | O=C(NCC1CCCCC1)[C@H]1[C@H](CO)[C@H]2Cn3c(cccc3=O)[C@H]2N1C(=O)CC1CC1 | 30.6% (inactive)
34 | CC(C)C#Cc1ccc([C@H]2[C@H](CO)N3CCCCN(C(=O)NC(C)C)C[C@@H]23)cc1 | -8.04% (inactive)
35 | C[C@@H]1CN([C@H](C)CO)S(=O)(=O)c2ccc(-c3cccc(C#N)c3)cc2O[C@@H]1CN(C)C(=O)Nc1ccccc1F | 85.2% (inactive)
